This excerpt belongs to a sample that is enriched for hits.
GASC1 inh = blocks human GASC-1 (KDM4C) demethylase activity. Q9H3R0. GST-KDM4C 2-372, H3K9me3 peptide, LANCE TR-FRET. inhibition, % at 12.5 µM. 96,000 tested, 0.15% active;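 active means mean replicate inhibition above about 25%, with at least 55% of replicates also reaching it, limit read from the data, passing the limit was not always enough; inconclusive means only one of those two conditions met; inactive means neither condition met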
Target sequence (Q9H3R0 2-372 limits assumed): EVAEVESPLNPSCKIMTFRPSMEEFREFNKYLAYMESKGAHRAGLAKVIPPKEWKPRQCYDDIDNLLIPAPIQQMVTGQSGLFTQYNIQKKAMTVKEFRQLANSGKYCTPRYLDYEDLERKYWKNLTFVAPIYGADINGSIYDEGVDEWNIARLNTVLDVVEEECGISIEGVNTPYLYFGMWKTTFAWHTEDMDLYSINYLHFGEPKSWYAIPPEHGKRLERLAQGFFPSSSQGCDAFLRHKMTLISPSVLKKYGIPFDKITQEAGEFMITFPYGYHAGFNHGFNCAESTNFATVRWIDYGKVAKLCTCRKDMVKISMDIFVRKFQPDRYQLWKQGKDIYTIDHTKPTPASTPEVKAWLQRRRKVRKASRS
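Material: GST-tagged GASC-1 (JMJD2C) catalytic fragment, aa 2-372 / Quantity: enzyme final amount 10 nM / Medium: HEPES buffer, pH 7.5, plus ascorbate / Doses: one test concentration per compound / Incubation: 30 min reaction, 60 min detection, RT / Measured by: LANCE TR-FRET / Read-out: inhibition from TR-FRET ratio decrease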
T cruzi growth-1 = T. cruzi proliferation inhibition; T. cruzi beta-gal in NIH3T3, GalScreen luminescence, 90 h; inhibition, % at 8.34 µM; 77,000 tested, 5.9% active; AID 624255;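 active means mean inhibition above about 93%, with at least 55% of replicates each passing it, limit read from the data, passing the limit was not always enough; inconclusive means only one of those two conditions holds; inactive means neither condition holds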
IDH1 mut inh = blocks human IDH1 R132H reductase activity; O75874; diaphorase/resazurin fluorescence, 60 min; inhibition, % at 10 µM; 70,000 tested, 0.18% active; in the data active means inhibition above about 34%; inconclusive means no clear call, values can overlap the other calls; inactive means below about 11%;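 further: 0% = DMSO and 100% = no enzyme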
T cruzi growth-2 = inhibitors of T. cruzi proliferation; shares compounds with T cruzi growth-1; T. cruzi beta-gal in NIH3T3, GalScreen luminescence, 90 h; inhibition, % at 8.35 µM; 5,600 tested, 72% active; AID 651739;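 active means mean replicate inhibition above about 95% and at least 55% of replicates individually reaching it, limit read from the data; inconclusive means only one of the two criteria is met; inactive means neither criterion is met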
T cruzi growth-3 = inhibitors of T. cruzi proliferation; 5,600 tested, 21% active; T. cruzi beta-gal in NIH3T3, GalScreen luminescence, 90 h; shares compounds with T cruzi growth-1; AID 651740; inhibition, % at 2.09 µM;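 active means mean inhibition above about 95%, with at least 55% of replicates also reaching it, limit read from the data; inconclusive means meets just one of the two conditions; inactive means meets neither condition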;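 further: plate controls were neutral control median for no effect and positive control median for full effect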
NIH3T3 tox = NIH/3T3 (mouse) viability loss; AID 651742; 5,600 tested, 14% active; NIH/3T3 viability, CellTiter-Glo ATP luminescence, 90 h; shares compounds with T cruzi growth-1; cytotoxicity (signal decrease), % at 8.35 µM;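 active means mean signal decrease across replicates above about 35% based on untreated-well scatter, with enough replicates individually passing, limit read from the data; inconclusive means no rule stated though some were filed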;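 further: 0% = median of neutral control wells and 100% = median of positive control wells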
NIH3T3 tox 2 = kills mouse NIH/3T3 fibroblasts. 5,600 tested, 56% active. shares compounds with T cruzi growth-1. AID 651744. NIH/3T3 viability, CellTiter-Glo ATP luminescence, 90 h. inhibition, % at 24.9 µM;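 active means mean loss of cell viability signal at or above a set limit, and enough replicates individually reaching it; inconclusive means meets only the mean limit or only the replicate share; inactive means meets neither condition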;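 further: 0% = median of neutral control wells and 100% = median of positive control wells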
The depositor's hits bear a star; ? = inconclusive; . = no result shown.

SMILES	GASC1 inh	T cruzi growth-1	IDH1 mut inh	T cruzi growth-2	T cruzi growth-3	NIH3T3 tox	NIH3T3 tox 2
Cc1ccc(S(=O)(=O)N(C)C[C@H]2OCCCC[C@@H](C)Oc3ccc(NC(=O)Nc4ccccc4)cc3C(=O)N([C@@H](C)CO)C[C@H]2C)cc1	0.2	?	-1.8	106.2*	102.6*	-17.3	19.3
C[C@@H]1CN([C@H](C)CO)S(=O)(=O)c2ccc(C3=CCCCC3)cc2O[C@H]1CN(C)Cc1ccncc1	-1.3	118.5*	.	93.7	98.5*	66.6*	104.1*
COc1ccccc1C(=O)Nc1ccc2c(c1)OC[C@H](C)NC[C@@H](C)[C@H](OC)CN(C)C2=O	-1.5	-3.9	0.1	.	.	.	.
CC(C)CC#Cc1cnc2c(c1)C(=O)N([C@H](C)CO)C[C@H](C)[C@H](CN(C)Cc1ccccc1F)O2	-2.6	56.2	-1.1	.	.	.	.
C[C@@H]1CN([C@H](C)CO)C(=O)c2cc(NC(=O)c3ccccc3)ccc2O[C@@H](C)CCCCO[C@H]1CN(C)C(=O)Nc1cccc2ccccc12	-2.2	92.7	-3.6	.	.	.	.
N#C[C@H]1[C@@H](c2ccc(-c3ccc(F)cc3)cc2)[C@H](CO)N1C(=O)Cc1ccccc1	-0.7	?	.	105.6*	61.4	17.4	77.3*
C[C@H](CO)N1C[C@H](C)[C@@H](CN(C)Cc2ccncc2)OCCCC[C@H](C)Oc2ccc(NC(=O)Nc3ccc(F)cc3)cc2C1=O	3.5	27.1	1.2	.	.	.	.
C[C@H]1CN([C@@H](C)CO)C(=O)Cc2cc(N(C)C)ccc2O[C@@H]1CN(C)Cc1ccc(Oc2ccccc2)cc1	0.3	115.2*	2.6	104.5*	47.7	-10.5	77.4*
COCC(=O)N1CC[C@@H]2[C@@H](CO)N(C)c3ccc(-c4cccc(OC)c4)cc3[C@@H]21	0.8	97.0*	.	107.6*	76.0	8.6	1.7
C[C@H](CO)N1C[C@H](C)[C@@H](CN(C)C(=O)c2ccc(F)cc2)Oc2cc(C3=CCCCC3)ccc2S1(=O)=O	-3.9	?	-0.3	110.2*	52.3	31.1	47.6*
CN(C)C(=O)c1ccc(-c2ccc3c(c2)[C@H]2[C@H](CCN2S(=O)(=O)c2ccccc2)[C@H](CO)N3)cc1	0.2	29.0	.	.	.	.	.
COc1cc(NC(=O)C(C)Oc2ccc(Cl)cc2Cl)ccc1NC(=O)c1cc2ccccc2o1 (stereo not given)	.	.	0.3	.	.	.	.
CCCC#Cc1cnc2c(c1)C(=O)N([C@H](C)CO)C[C@H](C)[C@@H](CN(C)C(=O)c1ccccc1)O2	-0.2	.	0.1	.	.	.	.
C[C@H](CO)N1C[C@H](C)[C@@H](CN(C)C(=O)NC2CCCCC2)Oc2ccc(NC(=O)CCCCCC(=O)Nc3ccccc3N)cc2C1=O	14.6	.	.	.	.	.	.
CCCN(C)C[C@@H]1Oc2cc(C#Cc3ccccc3F)ccc2S(=O)(=O)N([C@@H](C)CO)C[C@H]1C	0.6	?	0.3	107.0*	79.2	11.3	104.8*
COc1ccc(S(=O)(=O)N(C)C[C@@H]2OCCCC[C@@H](C)Oc3ccc(NC(=O)C4CCCCC4)cc3C(=O)N([C@@H](C)CO)C[C@H]2C)cc1	0.2	106.4*	1.2	107.3*	40.4	8.9	20.5
CCOC(=O)c1c(NC(=S)NC(C)C2CCCO2)sc2c1CCCC2 (stereo not given)	.	.	0.0	.	.	.	.
O=C(c1ccccc1)N1CC[C@@H]2[C@H]1c1cc(C#Cc3cccnc3)ccc1N[C@@H]2CO	-3.6	27.7	.	.	.	.	.
O=C(Nc1cccc(F)c1)N1CCCCN2[C@H](CO)[C@H](c3ccc(C#Cc4cccnc4)cc3)[C@@H]2C1	-1.9	41.2	.	.	.	.	.
C[C@@H]1CN([C@@H](C)CO)S(=O)(=O)c2ccc(-c3ccncc3)cc2O[C@@H]1CN(C)Cc1ccccc1	-1.0	86.4	.	.	.	.	.
C[C@H](CO)N1C[C@H](C)[C@H](CN(C)Cc2ccccc2)Oc2ccc(N(C)C)cc2CC1=O	6.1	-18.7	-2.9	.	.	.	.
COc1ccc(CN(C)C[C@@H]2OCCCC[C@@H](C)Oc3ccc(NC(=O)C4CCCCC4)cc3C(=O)N([C@@H](C)CO)C[C@@H]2C)cc1	-0.4	31.8	.	.	.	.	.
COc1ccc(-c2ccc([C@@H]3[C@H](C#N)N(C(=O)c4cccnc4)[C@H]3CO)cc2)cc1	-0.9	16.9	.	.	.	.	.
CN1C(=O)c2cc(NC(=O)c3ccccc3)ccc2OC[C@@H]2O[C@H](CC(=O)NC3CCCC3)CC[C@@H]21	-1.1	15.6	.	.	.	.	.
c1ccc(-c2ccc([C@H]3[C@H]4CNC[C@@H]3N4Cc3cc(-c4ccccc4)on3)cc2)cc1	-0.3	.	.	.	.	.	.
SMILES	GASC1 inh	T cruzi growth-1	IDH1 mut inh	T cruzi growth-2	T cruzi growth-3	NIH3T3 tox	NIH3T3 tox 2
C=CC(C)(O)CC(/C=C(\C)CC(/C=C(\C)CCC=C(C)C)OC(C)=O)OC(C)=O (stereo not given)	.	.	3.7	.	.	.	.
CN(C)c1ccc2c(c1)[C@@H]1C[C@H](CC(=O)NCc3ccc(-c4ccccc4)cc3)O[C@@H](CO)[C@@H]1O2	6.1	52.3	-4.8	.	.	.	.
C[C@H]1CN([C@@H](C)CO)C(=O)c2cc(C3=CCCCC3)cnc2O[C@@H]1CN(C)Cc1ccccc1C(=O)O	-0.8	108.0*	.	22.6	5.8	8.9	-23.6
N#C[C@H]1[C@@H](c2ccc(C#Cc3cccc(F)c3)cc2)[C@@H](CO)N1C(=O)C1CCC1	-9.6	.	.	.	.	.	.
COc1cccc(NC(=O)N(C)C[C@@H]2Oc3cc(C#Cc4ccc(F)cc4)ccc3S(=O)(=O)N([C@@H](C)CO)C[C@H]2C)c1	0.0	104.7*	-1.2	108.7*	104.7*	48.2*	29.5*
O=C([C@@H]1[C@@H](CO)[C@@H]2Cn3c(ccc(-c4ccccc4)c3=O)[C@@H]2N1CCC(F)(F)F)N1CCOCC1	3.1	27.3	.	.	.	.	.
C[C@H]1CN([C@@H](C)CO)C(=O)c2cc(NC(=O)Nc3ccc(F)cc3)ccc2O[C@H]1CN(C)Cc1ccncc1	2.4	-79.7	5.9	.	.	.	.
C[C@@H]1CCCCO[C@@H](CN(C)Cc2ccncc2)[C@@H](C)CN([C@@H](C)CO)C(=O)c2cc(NC(=O)Nc3cccc4ccccc34)ccc2O1	-0.1	94.0	2.3	.	.	.	.
CN(C)C(=O)c1cccc(-c2ccc([C@@H]3[C@H](CO)N4CCCCN(Cc5cccnc5)C[C@@H]34)cc2)c1	-0.9	13.4	.	.	.	.	.
C[C@@H]1CCCCO[C@@H](CN(C)C(=O)Nc2cccc3ccccc23)[C@H](C)CN([C@@H](C)CO)C(=O)c2cc(NS(=O)(=O)c3cccs3)ccc2O1	-1.5	100.6*	-1.3	107.4*	41.0	5.6	-19.7
O=C(C[C@@H]1CC[C@@H]2[C@H](COC[C@@H](O)CN2Cc2ccccc2)O1)NCc1ccccc1Cl	0.9	99.8*	.	59.6	59.4	11.7	16.3

Screening data from PubChem.
